Data on nine molecules can be found in ChEMBL document CHEMBL4622977, “A CNS-Targeting Prodrug Strategy for Nuclear Receptor Modulators” (J Med Chem, 2020).

Active and inactive are the calls of the source. No cut-off for these calls is given here.

A short description of data set [1]: Renal toxicity in C57BL/6 mouse assessed effect on Fasn gene expression in kidney at 9.14 umol/kg, ip administered once daily for 7 days by Trizol reagent based RT-qPCR analysis. Format: organism-based. The following applies: in vivo, 168 h. The procedure, abridged:
(§1)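 Male C57BL/6 mice (n=5) were dosed once daily for 7 days i.p. with parent drug at […], equimolar prodrug, or vehicle. The vehicle was 1:1:8 Kolliphor:NMP:water. Target gene expression was compared between groups per tissue by 2-tailed unpaired t test.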
In general terms: In qPCR the cycle at which signal appears reflects the starting amount.

For data set [2] the following is noted: mouse, in vivo, ip.
In data set [3] the test system is Mus musculus. Put plainly: In vivo agonist activity at PPAR in C57BL/6 mouse assessed upregulation of Pgc1-alpha gene expression at 9.14 umol/kg, ip administered once daily for 7 days by Trizol reagent based RT-qPCR analysis. It is filed as functional, organism-based. The procedure, abridged: as §1
The nature of the next data set: in vivo. Particulars: C57BL/6, mouse, brain/serum, ip, 9.14 umol/kg.
Data set [4] can be described thus: AUC (0.5 to 6 hrs) in C57BL/6 mouse serum at 9.14 umol/kg, ip by LC-MS/MS analysis. On the set-up: time upper 6 hr, dose 9.14 umol/kg, time lower 0.5 hr, route intraperitoneal. Format: ADME, organism-based. Particulars: in vivo. Put shortly: (§2)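 Male wild-type C57BL/6 mice (8−10 weeks, n=3 per time point) received parent drug or equimolar prodrug at […] i.p. in DMSO. Brain and serum were collected at 0.5, 2 and 6 h. Parent acid was quantified by LC-MS/MS against vehicle-tissue standard curves with d₆-sobetirome internal standard. AUC0.5–6 h was computed from the time course; mean ± SEM.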

Data set [5] concerns Mus musculus. Briefly: In vivo agonist activity at RAR in C57BL/6 mouse assessed upregulation of Adam10 gene expression in brain at 9.14 umol/kg, ip administered once daily for 7 days by Trizol reagent based RT-qPCR analysis. It is filed as functional, organism-based. The procedure, abridged: as §1
A short description of data set [6]: Hepatotoxicity in C57BL/6 mouse assessed effect on Rarres2 gene expression at 9.14 umol/kg, ip administered once daily for 7 days by Trizol reagent based RT-qPCR analysis. The following applies: in vivo, 168 h.
Data set [7] can be described thus: Prodrug conversion in C57BL/6 mouse brain assessed as GW7604 level at 9.14 umol/kg, ip measured after 1 hr in presence of FAAH inhibitor PF-3845 by LC-MS/MS analysis. The following applies: in vivo. Format: ADME, organism-based. Put shortly: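 Male C57BL/6 mice (n=3) received PF-3845 at 1 mg/kg i.p., then prodrug at […] i.p. 1 h later; comparators received prodrug alone. Vehicle was DMSO. Whole brain was taken 1 h after prodrug and homogenized in water with d₆-sobetirome internal standard. It was extracted with EtOAc/MeCN and parent acid was measured by LC-MS/MS; mean ± SEM, 2-tailed unpaired t test.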

The nature of data set [8]: AUC (0.5 to 6 hrs) in C57BL/6 mouse serum assessed as GW7604 level at 9.14 umol/kg, ip by LC-MS/MS analysis. It is filed as ADME, organism-based. On the set-up: time lower 0.5 hr, dose 9.14 umol/kg, time upper 6 hr, route intraperitoneal. The following applies: in vivo. Put shortly:
as §2

A short description of data set [9]: Brain to serum concentration ratio, Kp of the compound in C57BL/6 mouse assessed as GW7604 level at 9.14 umol/kg, ip by LC-MS/MS analysis. It is filed as ADME, organism-based. The procedure, abridged:
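Brain-to-serum ratio Kp was calculated from brain and serum parent-drug AUC0.5–6 h (ng/g*h). These AUCs came from male C57BL/6 mice (n=3 per time point) given parent drug or equimolar prodrug at […] i.p. in DMSO, sampled at 0.5, 2 and 6 h. Parent acid was quantified by LC-MS/MS with d₆-sobetirome internal standard.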

The nature of data set [10]: AUC (0.5 to 6 hrs) in C57BL/6 mouse brain assessed as GW7604 level at 9.14 umol/kg, ip by LC-MS/MS analysis. On the set-up: time 0.5-6 hr, dose 9.14 umol/kg, route intraperitoneal. It is filed as ADME, organism-based. The following applies: in vivo. Put shortly: as §2

For `CCO[C@@H](Cc1ccc(OCCc2ccc(OS(C)(=O)=O)cc2)cc1)C(=O)O` [TESAGLITAZAR], the Activity entry in data set [1] was “Toxic”. The AUC was 7.3 ng·h/g in data set [2] and 2107 ng·h/g in data set [4]. The outcome in the data set on Mus musculus [3] was inactive. In addition, the Kp (as a rule, the ratio of the level in a tissue or fluid to that in plasma or blood) in the data set “in vivo” came to 0.004.

For `Cc1cc(SCc2sc(-c3ccc(C(F)(F)F)cc3)nc2C)ccc1OCC(=O)O` [GW501516], the values for the AUC in [2] and in [4] were 41.8 ng·h/g and 2330 ng·h/g, respectively. This molecule also gave a Kp in the data set “in vivo” of 0.018.

With `CC(C)(Oc1ccc(CCNC(=O)c2ccc(Cl)cc2)cc1)C(=O)O` [BEZAFIBRATE], the AUC in [2] came to 5.5 ng·h/g; in data set [4], 420.7 ng·h/g. For the same molecule, the Kp in the data set “in vivo” was found to be 0.013.

Consider `CC1(C)CCSc2ccc(C#Cc3ccc(C(=O)O)cn3)cc21` [TAZAROTENIC ACID], for which the result with Mus musculus [5] was inactive. In addition, the Activity result in [6] is “Toxic”. Further, the AUC in [2] amounted to 38.5 ng·h/g; in [4], 314.5 ng·h/g. This molecule also gave a Kp in the data set “in vivo” of 0.12.

Take `O=C(O)Cc1cccc(OCCCN(Cc2cccc(C(F)(F)F)c2Cl)CC(c2ccccc2)c2ccccc2)c1`: the values for the AUC in data set [2] and in [4] were 1867 ng·h/g and 8853 ng·h/g, respectively. In “in vivo”, this molecule displayed a Kp of 0.21.

Molecule `O=C(O)Cc1cc(I)c(Oc2ccc(O)c(I)c2)c(I)c1` [TIRATRICOL] returned an AUC in data set [4] of 5108 ng·h/g.

Consider `CC/C(=C(\c1ccc(O)cc1)c1ccc(/C=C/C(=O)O)cc1)c1ccccc1`, for which the AUC in data set [2] was determined as 228.2 ng·h/g; in [4], 169.3 ng·h/g. The Kp in “in vivo” worked out at 1.35.

For the molecule `CC/C(=C(\c1ccc(O)cc1)c1ccc(/C=C/C(=O)NC)cc1)c1ccccc1`, in [7], the Drug metabolism result is recorded as “Metabolite_Notdetected”. Also, the results for the AUC in data set [8] and in data set [10] were 17.77 ng·h/g and 18.03 ng·h/g, respectively. Besides, the partition ratio (Kp) in data set [9] amounted to 1.01.

With `CCCc1c(OCCCSc2ccc(CC(=O)O)cc2Cl)ccc2c(C(F)(F)F)noc12`, the results for the AUC in data set [2] and in data set [4] were 67.35 ng·h/g and 2140 ng·h/g, respectively. This molecule also came in with a partition ratio (Kp) in the data set “in vivo” of 0.03.
